pIC50: −log10 of the molar value.
Legend:
[1] = Inhibition of bovine brain PKC; set-up: species or system Bos taurus
[2] = Permeability from basolateral to apical side of human Caco-2 cell membrane; format: ADME, cell-based
[3] = Permeability from apical to basolateral side of human Caco-2 cell membrane; format: ADME, cell-based
Caco-2 = assay: Ratio of permeability from apical to basolateral side over basolateral to apical side of human Caco-2 cell membrane; format: ADME, cell-based
Mus musculus [4] = assay: Gastrointestinal toxicity in mouse assessed as tail bleeding time at 200 mg/kg, po after 90 mins; format: organism-based; set-up: dose 200 mg/kg, route oral; settings: in vivo, 1.5 h
Procedure, shortened: (§1)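 Male mice (18–22 g) are dosed orally and compared with an NS group. At 30, 45, 60 and 90 min after dosing, each mouse is restrained in a tube holder and a 2-mm cut is made on the tail. Blood is wiped away every 30 s until flow stops, and the time to cessation is recorded.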

Mus musculus [5] = assay: Gastrointestinal toxicity in mouse assessed as tail bleeding time at 200 mg/kg, po after 60 mins; format: organism-based; set-up: dose 200 mg/kg, route oral; settings: in vivo, 1 h; procedure, shortened: as §1
Mus musculus [6] = assay: Gastrointestinal toxicity in mouse assessed as tail bleeding time at 200 mg/kg, po after 30 mins; format: organism-based; set-up: dose 200 mg/kg, route oral; settings: in vivo, 0.5 h; procedure, shortened: as §1
Mus musculus [7] = assay: Gastrointestinal toxicity in mouse assessed as tail bleeding time at 200 mg/kg, po after 45 mins; format: organism-based; set-up: dose 200 mg/kg, route oral; settings: in vivo, 0.75 h; procedure, shortened: as §1
Mus musculus [8] = assay: Antiinflammatory activity in Kunming mouse assessed as inhibition of xylene-induced ear edema at 5 mg/kg, po after […]rs; format: functional
Procedure, shortened: (§2)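 Male Kunming mice receive the agent orally as a suspension in 0.5% CMC; the vehicle group gets CMC alone. After 30 min, 0.03 ml xylene is applied to both surfaces of the right ear, and the left ear serves as control. At 2 h, mice are killed and 7-mm ear punches are weighed. Edema is taken as right minus left punch weight, and inhibition is calculated versus vehicle. n = 11; ANOVA.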

Mus musculus [9] = assay: Antiinflammatory activity in Kunming mouse assessed as inhibition of xylene-induced ear edema at 20 mg/kg, po after […]rs; format: functional; procedure, shortened: as §2
Mus musculus [10] = assay: Antiinflammatory activity in Kunming mouse assessed as inhibition of xylene-induced ear edema at 10 mg/kg, po after […]rs; format: functional; procedure, shortened: as §2

pIC50 [1]	SMILES	Time (Mus musculus [4]) [s]	Time (Mus musculus [5]) [s]	Time (Mus musculus [6]) [s]	Time (Mus musculus [7]) [s]	also measured
2.55	O=C(Cc1ccccc1)N[C@H]1CO[C@H](c2ccc([N+](=O)[O-])cc2)OC1	–	–	–	–	–
2.57	O=C(Cc1ccccc1)N[C@H]1CO[C@H](c2ccc(Cl)cc2)OC1	–	–	–	–	–
2.54	O=C(Cc1ccccc1)N[C@H]1CO[C@H](c2cccc([N+](=O)[O-])c2)OC1	–	–	–	–	–
–	C[C@@H]1O[C@H](c2ccc(Cl)cc2)OC[C@H]1NC(=O)Cc1ccccc1	–	–	–	–	Papp B→A [2]: 6.86 ×10⁻⁶ cm/s; Papp A→B [3]: 10.2 ×10⁻⁶ cm/s; Ratio (Caco-2): 1.48
–	C[C@@H]1O[C@H](/C=C/c2ccccc2)OC[C@H]1NC(=O)Cc1ccccc1	–	–	–	–	Papp B→A [2]: 7.15 ×10⁻⁶ cm/s; Papp A→B [3]: 8.8 ×10⁻⁶ cm/s; Ratio (Caco-2): 1.23
2.53	O=C(Cc1ccccc1)N[C@H]1CCO[C@H](c2ccc(Cl)cc2)OC1	–	–	–	–	–
2.53	O=C(Cc1ccccc1)N[C@H]1CCO[C@H](c2cccc([N+](=O)[O-])c2)OC1	–	–	–	–	–
2.53	O=C(Cc1ccccc1)N[C@H]1CCO[C@@H](c2ccc(Cl)cc2)OC1	–	–	–	–	–
–	N[C@H]1CO[C@@H](c2ccccc2)OC1	118.7	117.6	119.2	118.8	–
2.56	O=C(Cc1ccccc1)N[C@H]1CO[C@@H](c2ccc([N+](=O)[O-])cc2)OC1	–	–	–	–	–
2.55	O=C(Cc1ccccc1)N[C@H]1CO[C@@H](c2cccc([N+](=O)[O-])c2)OC1	–	–	–	–	–
–	C[C@@H]1O[C@@H](c2ccc([N+](=O)[O-])cc2)OC[C@H]1NC(=O)Cc1ccccc1	–	–	–	–	Papp B→A [2]: 6.98 ×10⁻⁶ cm/s; Papp A→B [3]: 10.4 ×10⁻⁶ cm/s; Ratio (Caco-2): 1.49
–	C[C@@H]1O[C@H](c2ccc([N+](=O)[O-])cc2)OC[C@H]1NC(=O)Cc1ccccc1	–	–	–	–	Papp B→A [2]: 6.93 ×10⁻⁶ cm/s; Papp A→B [3]: 10.3 ×10⁻⁶ cm/s; Ratio (Caco-2): 1.49
–	O=C(Cc1ccccc1)N[C@H]1CO[C@@H](/C=C/c2ccccc2)OC1	–	–	–	–	Papp B→A [2]: 7.87 ×10⁻⁶ cm/s; Papp A→B [3]: 8.97 ×10⁻⁶ cm/s; Ratio (Caco-2): 1.14
–	N[C@H]1CCCO[C@H](c2ccc(Cl)cc2)OC1	118.3	119.1	117.9	118.7	–
–	N[C@H]1CCCO[C@H](c2ccc([N+](=O)[O-])cc2)OC1	117.7	118.5	118.6	120.3	–
–	N[C@H]1CCCO[C@H](c2cccc([N+](=O)[O-])c2)OC1	118	121.5	117.8	117.9	–
–	N[C@H]1CCCO[C@@H](c2ccc(Cl)cc2)OC1	117.8	118.4	119.4	117.5	–
–	N[C@H]1CCCO[C@@H](c2cccc([N+](=O)[O-])c2)OC1	119.3	118.5	119.3	118.2	–
–	N[C@H]1CCO[C@@H](c2ccc([N+](=O)[O-])cc2)OC1	117.2	117.9	117.8	118.5	–
–	N[C@H]1CCO[C@@H](c2cccc([N+](=O)[O-])c2)OC1	118.6	118.5	120.1	118.7	–
–	N[C@H]1CO[C@H](c2ccccc2)OC1	119.6	119.7	119.3	119.2	–
–	C[C@@H]1O[C@@H](c2cccc([N+](=O)[O-])c2)OC[C@H]1N	118.3	117.4	118.9	119.2	–
–	N[C@H]1CO[C@H](c2ccc(Cl)cc2)OC1	119.6	118.7	119	118.9	–
–	C[C@@H]1O[C@H](c2ccccc2)OC[C@H]1N	118.9	118.6	118.7	118.9	–
–	N[C@H]1CO[C@H](c2cccc([N+](=O)[O-])c2)OC1	118.7	118.4	118.8	118	–

pIC50 [1]	SMILES	Time (Mus musculus [4]) [s]	Time (Mus musculus [5]) [s]	Time (Mus musculus [6]) [s]	Time (Mus musculus [7]) [s]	also measured
–	Cc1ccc([C@H]2OC[C@@H](N)CO2)cc1	118.4	118.7	118.3	119	–
–	N[C@H]1CO[C@@H](c2ccc([N+](=O)[O-])cc2)OC1	119.4	120.6	119.4	118.7	–
–	C[C@@H]1O[C@@H](c2ccc(Cl)cc2)OC[C@H]1NC(=O)Cc1ccccc1	–	–	–	–	Papp B→A [2]: 7 ×10⁻⁶ cm/s; Papp A→B [3]: 10.2 ×10⁻⁶ cm/s; Ratio (Caco-2): 1.46
–	N[C@H]1CCO[C@@H](c2ccc(Cl)cc2)OC1	119	118.6	118.4	119.6	–
–	N[C@H]1CCO[C@H](c2ccc([N+](=O)[O-])cc2)OC1	117.9	118.6	118.5	119	–
–	N[C@H]1CCO[C@H](c2cccc([N+](=O)[O-])c2)OC1	118.5	119	117.9	118.6	–
–	C[C@@H]1O[C@H](c2cccc([N+](=O)[O-])c2)OC[C@H]1N	118.2	119.5	118.9	118.2	–
2.57	O=C(Cc1ccccc1)N[C@H]1CO[C@@H](c2ccc(Cl)cc2)OC1	–	–	–	–	–
–	Cc1ccc([C@@H]2OC[C@@H](N)[C@H](C)O2)cc1	117.7	118.9	120.4	118.5	–
2.94	C[C@@H]1O[C@H](c2ccc(Cl)cc2)OC[C@H]1N	118.6	118.7	119.6	118.6	inhibition in vivo at 5 mg/kg (Mus musculus [8]): 29.8%; Papp B→A [2]: 6.88 ×10⁻⁶ cm/s; Papp A→B [3]: 11.7 ×10⁻⁶ cm/s; inhibition in vivo at 20 mg/kg (Mus musculus [9]): 67.9%; Ratio (Caco-2): 1.7; inhibition in vivo at 10 mg/kg (Mus musculus [10]): 46.2%
2.52	O=C(Cc1ccccc1)N[C@H]1CCO[C@@H](c2cccc([N+](=O)[O-])c2)OC1	–	–	–	–	–
–	N[C@H]1CCO[C@H](c2ccc(Cl)cc2)OC1	118.6	119.2	117.9	118.5	–
–	O=C(Cc1ccccc1)N[C@H]1CO[C@H](/C=C/c2ccccc2)OC1	–	–	–	–	Papp B→A [2]: 7.32 ×10⁻⁶ cm/s; Papp A→B [3]: 8.86 ×10⁻⁶ cm/s; Ratio (Caco-2): 1.21
2.54	O=C(Cc1ccccc1)N[C@H]1CCO[C@H](c2ccc([N+](=O)[O-])cc2)OC1	–	–	–	–	–
2.53	O=C(Cc1ccccc1)N[C@H]1CCO[C@@H](c2ccc([N+](=O)[O-])cc2)OC1	–	–	–	–	–
–	N[C@H]1CCCO[C@@H](c2ccc([N+](=O)[O-])cc2)OC1	117.6	118.4	118.6	119	–
3.03	C[C@@H]1O[C@H](c2ccc([N+](=O)[O-])cc2)OC[C@H]1N	119	118.8	117.8	118.1	inhibition in vivo at 5 mg/kg (Mus musculus [8]): 40.1%; Papp B→A [2]: 6.9 ×10⁻⁶ cm/s; Papp A→B [3]: 12.9 ×10⁻⁶ cm/s; inhibition in vivo at 20 mg/kg (Mus musculus [9]): 77.9%; Ratio (Caco-2): 1.86; inhibition in vivo at 10 mg/kg (Mus musculus [10]): 56.7%
2.79	C[C@@H]1O[C@@H](C=Cc2ccccc2)OC[C@H]1N	119.2	118.4	117.2	118.6	Papp B→A [2]: 7.17 ×10⁻⁶ cm/s; Papp A→B [3]: 10.2 ×10⁻⁶ cm/s; inhibition in vivo at 20 mg/kg (Mus musculus [9]): 52.9%; Ratio (Caco-2): 1.43
2.77	C[C@@H]1O[C@H](C=Cc2ccccc2)OC[C@H]1N	117.7	117.6	120.7	120.2	Papp B→A [2]: 7.06 ×10⁻⁶ cm/s; Papp A→B [3]: 10.3 ×10⁻⁶ cm/s; inhibition in vivo at 20 mg/kg (Mus musculus [9]): 51.6%; Ratio (Caco-2): 1.46
–	Cc1ccc([C@H]2OC[C@@H](N)[C@H](C)O2)cc1	118.7	119.8	120.9	121	–
–	Cc1ccc([C@H]2OC[C@H](N)CO2)cc1	117.8	119.5	118.5	119.2	–
–	N[C@H]1CO[C@H](c2ccc([N+](=O)[O-])cc2)OC1	118.9	118.6	119.5	117.7	–
–	N[C@H]1CO[C@@H](c2ccc(Cl)cc2)OC1	119.4	120.9	118.5	118.9	–
–	N[C@H]1CO[C@@H](c2cccc([N+](=O)[O-])c2)OC1	120.2	119.1	119.3	118.2	–
2.96	C[C@@H]1O[C@@H](c2ccc(Cl)cc2)OC[C@H]1N	118.7	118.5	118.3	118.9	inhibition in vivo at 5 mg/kg (Mus musculus [8]): 39.4%; Papp B→A [2]: 7.01 ×10⁻⁶ cm/s; Papp A→B [3]: 11.9 ×10⁻⁶ cm/s; inhibition in vivo at 20 mg/kg (Mus musculus [9]): 66.7%; Ratio (Caco-2): 1.7; inhibition in vivo at 10 mg/kg (Mus musculus [10]): 54.5%
